The subject of data set [1] is H9c2. The experiment in a line: Anti-oxidative effect in rat H9c2 cells assessed as reduction in H2O2-induced MnSOD activity at 10 uM preincubated for 4 hrs followed by H2O2 stimulation for 1 hr by WST-8 assay. Conditions: time 5.0 hrs. The format is functional, cell-based. An outline of the steps:
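H9c2 cells (ATCC) grown in high-glucose DMEM with 10% FBS at 37 °C, 5% CO2, used at 80-90% confluence and serum-starved 12 h. Compound given 4 h, then medium replaced by DMEM with 500 nM H2O2 for 1 h. Lysate spun 15,000g for 15 min. Cu/Zn SOD blocked with 1 mmol/L KCN, MnSOD read by WST-8 kit, expressed as U/mg protein.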

In data set [2] the test system is Mus musculus. The experiment in a line: Cardioprotective activity in C57BL/6J mouse model of LAD coronary artery ligation-induced acute myocardial infarction assessed as reduction in apoptosis of cardiomyocytes at 10 mg/kg, ip pretreated for 7 consecutive days followed by LAD coronary artery ligation after compound treatment for another 3 days by TUNEL staining based assay. Conditions: time 10.0 day. The class given is functional, organism-based. In a few lines:
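C57BL/6J mice, 8 weeks old, given compound i.p. in saline vehicle daily for 7 days, then permanent LAD ligation with body temperature held at 37 °C. Dosing continued 3 more days until sacrifice. Sections treated with proteinase K, then TdT reaction 30 min at 37 °C and DAPI counterstain. TUNEL-positive nuclei in border area counted as % of DAPI nuclei, N = 4 per group.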

Data set [3] relates to H9c2. The experiment in a line: Antiapoptotic activity in rat H9c2 cells assessed as reduction in H2O2-induced caspase-3 activation at 10 uM preincubated for 4 hrs followed by H2O2 stimulation for 1 hr by Western blotting analysis. The class given is functional, cell-based. Conditions: time 5.0 hrs. In a few lines:
(§1)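 Serum-starved (12 h) H9c2 cells were pretreated 4 h, then exposed to 500 nM H2O2 in DMEM for 1 h. Lysis on ice with protease/phosphatase inhibitors, then 13,000 g at 4 °C for 15 min. 20 μg protein run on 8-12% SDS-PAGE and blotted to PVDF. Probed overnight at 4 °C for caspase-3, pro-caspase-3, Bcl-2 and GAPDH, with chemiluminescent detection.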
(In general: In western blotting, separated proteins are transferred to a membrane and probed.)

Data set [4] has as its system H9c2. The experiment in a line: Cytoprotective activity against H2O2-induced injury in rat H9c2 cells assessed as reduction in LDH release at 10 uM preincubated for 4 hrs followed by H2O2 stimulation for 1 hr by LDH assay. The format is functional, cell-based. As to conditions: time 5.0 hrs. In a few lines: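 Cells at 5 × 10^4 per well in triplicate, 18 h, then 4 h compound and 1 h H2O2. Model wells had H2O2 without compound; controls had DMSO. 50 μL medium mixed with 2X LDH assay buffer, kept in the dark at 22-25 °C for 10-30 min, read at 490-520 nm. Activity blank-subtracted, normalised to BCA protein of the lysed cells, and expressed relative to model wells.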
In general terms: Release of lactate dehydrogenase indicates damage to the cell membrane.

Data set [5] concerns H9c2. The experiment in a line: Antioxidant activity in rat H9c2 cells assessed as protection against H2O2-induced hypoxic injury by measuring cell viability at 10 uM preincubated for 4 hrs followed by H2O2 stimulation for 1 hr by MTT assay relative to control. The format is functional. An outline of the steps:
(§2)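 H9c2 cells at 1 × 10^5 cells/mL, 100 μL per well in triplicate, left 18 h. Compound diluted in DMSO; DMSO alone as negative control. 4 h pretreatment, then 400 nM H2O2 for 1 h. Medium removed and MTT added for 2-4 h, formazan dissolved in DMSO, absorbance at 570 nm. Medium-only wells gave the blank.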
In general terms: Formazan colour is commonly taken as a measure of viable cells.

Data set [6] can be described thus: Half life in po dosed Sprague-Dawley rat measured upto 24 hrs by LC-MS/MS analysis. The format is ADME, organism-based. Conditions: in vivo.
Data set [7] has as its system H9c2. The experiment in a line: Antiapoptotic activity in rat H9c2 cells assessed as reduction in H2O2-induced mitochondrial membrane potential loss at 10 uM preincubated for 4 hrs followed by H2O2 stimulation for 1 hr by JC1 staining based fluorescence microscopic analysis. Conditions: time 5.0 hrs. The format is functional, cell-based. In a few lines: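 Pretreatment 4 h before 400 nM H2O2. Cells washed in cold PBS pH 7.4 and loaded with 0.5 μg/mL JC-1 for 40 min at 37 °C, washed, then viewed at once by fluorescence microscopy. Monomer read at ex 490/em 535 nm, aggregate at ex 525/em 600 nm. Ratio taken from three independent fields per group, mean ± SD.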

Data set [8] deals with H9c2. The experiment in a line: Antioxidant activity in rat H9c2 cells assessed as protection against H2O2-induced hypoxic injury by measuring cell viability at 1 uM preincubated for 4 hrs followed by H2O2 stimulation for 1 hr by MTT assay relative to control. The class given is functional. An outline of the steps: as §2
The test system of data set [9] is H9c2. The experiment in a line: Antioxidant activity in rat H9c2 cells assessed as protection against H2O2-induced hypoxic injury by measuring cell viability at ED50 concentration preincubated for 4 hrs followed by H2O2 stimulation for 1 hr by MTT assay relative to control. The format is functional. Conditions: time 5 hrs. An outline of the steps:
(§3)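 ED50 taken from log dose against % viability. Viability also reported at the EC50 concentration. Means ± SEM from three independent experiments.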

Data set [10] has as its system H9c2. The experiment in a line: Antiapoptotic activity in rat H9c2 cells assessed as restoration of H2O2-induced bcl-2 downregulation at 10 uM preincubated for 4 hrs followed by H2O2 stimulation for 1 hr by Western blotting analysis. The format is functional, cell-based. As to conditions: time 5.0 hrs. In a few lines:
as §1

Data set [11] concerns H9c2. The experiment in a line: Antioxidant activity in rat H9c2 cells assessed as protection against H2O2-induced hypoxic injury by measuring cell viability preincubated for 4 hrs followed by H2O2 stimulation for 1 hr by MTT assay relative to control. The format is functional. As to conditions: time 5 hrs, read-out: ED50 (the source's name). An outline of the steps:
as §3

A short description of data set [12]: Oral bioavailability in Sprague-Dawley rat measured upto 24 hrs by LC-MS/MS analysis. The format is ADME, organism-based. Conditions: in vivo.
Data set [13] concerns Mus musculus. The experiment in a line: Cardioprotective activity in C57BL/6J mouse model of LAD coronary artery ligation-induced acute myocardial infarction assessed as reduction in myocardial infarct size at 10 mg/kg, ip pretreated for 7 consecutive days followed by LAD coronary artery ligation after compound treatment for another 3 days by TTC staining based assay. The format is functional, organism-based. Conditions: time 10.0 day. An outline of the steps:
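Male/female not stated; 8-week C57BL/6J mice given daily ip doses in saline vehicle for 7 d, then permanent LAD ligation, with dosing continued 3 more days to sacrifice. Under isoflurane, hearts perfused with saline plus 40 mM KCl, cut into 4-5 transverse slices, stained with 1% TTC pH 7.4 at 37 °C for 20 min, formalin-fixed; infarct area by planimetry as % of LV area; N = 6-7 per group.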

Calls of active or inactive are those of the source. The rule behind the calls is not given here.

On to `COc1cc(C(=O)OCCCCNC(=N)N)cc(OC)c1O` [LEONURINE], for which the outcome in the data set on H9c2 [1], with Mus musculus [2], in the data set on H9c2 [3], with H9c2 [7], with H9c2 [10] and with Mus musculus [13] was Active. Moreover, the outcome with H9c2 [4] was inactive. For the same compound, the Activity with H9c2 [5] is listed as 62.7%; in the data set with H9c2 [8], 52.4%; in the data set on H9c2 [9], 55.1%. Further, the half-life in data set [6] was > 2 h. In addition, the EC50 in the data set with H9c2 [11] came to 192 nM. Also, in data set [12], the bioavailability turned out to be 1.78%.
With `COc1cc(C(=O)OCCOCCNC(=N)N)cc(OC)c1O`, the results for the Activity with H9c2 [5], with H9c2 [8] and in the data set with H9c2 [9] were 69.8%, 63.4% and 58.8%, respectively. Besides, the result in the data set on H9c2 [10] was inactive. Further, the EC50 in the data set with H9c2 [11] is 151 nM.
For `Cc1cccc(C(=O)OCCCCNC(=N)N)c1`, the result in the data set on H9c2 [4] was inactive. Further, the Activity with H9c2 [5] came out at 65.8%; in the data set on H9c2 [8] it was 64.4%; in the data set with H9c2 [9], 57.4%. Besides, in the data set on H9c2 [11], the EC50 is 156 nM.

Usually half-life stands for the time in which the quantity being followed falls by half. A lower half-life goes with rapid decline. In general, bioavailability refers to dose-corrected exposure relative to a reference, in per cent. Lower therefore signals poor availability.

The values above are taken from ChEMBL document CHEMBL4765343, “Design and synthesis of novel SCM-198 analogs as cardioprotective agents: Structure-activity relationship studies and biological evaluations” (Eur J Med Chem, 2020).
